This note sets out measurements from the M2OR odorant receptor database.

In the experiment the target is T1, OR2M3 (Homo sapiens) (UniProt Q8NG83).
T1 sequence (whole entry): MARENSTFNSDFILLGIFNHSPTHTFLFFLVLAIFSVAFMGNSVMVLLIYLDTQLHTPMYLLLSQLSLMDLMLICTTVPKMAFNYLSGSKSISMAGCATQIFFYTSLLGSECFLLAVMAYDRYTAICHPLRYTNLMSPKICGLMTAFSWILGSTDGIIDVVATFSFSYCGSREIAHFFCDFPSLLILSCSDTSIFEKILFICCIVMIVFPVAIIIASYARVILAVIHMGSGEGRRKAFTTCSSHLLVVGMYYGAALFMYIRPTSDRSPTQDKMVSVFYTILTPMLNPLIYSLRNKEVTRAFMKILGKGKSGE
As to conditions: stereoisomer not certain. Put shortly:
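Values were gathered from published papers (main text and supplementary material), with extra details requested from the original authors when needed, and checked for typos and inconsistencies. Each receptor–molecule pair is called responsive (active) if the original authors judged the measured signal statistically different from baseline, and non-responsive (inactive) otherwise. Assay methods varied by source, often transient mammalian cell-line luciferase assays. Recorded details include cell line, G-protein, co-transfected protein and tags.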

SMILES strings stand for the structures.

With `CC(C)CC=O`, the “odorant receptor agonist call” value is “inactive”. For the compound `C=CC(=O)CCCCC`, the “odorant receptor agonist call” value was “inactive”. Consider `CCOC(=O)C1CCCCC1`, for which the “odorant receptor agonist call” value was “inactive”.

For the compound `CSCSC`, the “odorant receptor agonist call” value was “inactive”. Take `CCCCCC=CC=O`: the “odorant receptor agonist call” value was “inactive”. With `C=CC(=C)CCC=C(C)C`, the “odorant receptor agonist call” value is “inactive”. The value for `CCC(S)C(C)=O` (centres undefined) was “inactive”. Take `COc1nccnc1C(C)C`: the “odorant receptor agonist call” value was “inactive”. In the case of `CCOC(=O)CC(C)C`, the “odorant receptor agonist call” value is “inactive”.

Take `CC(=O)c1ccccc1N`: the “odorant receptor agonist call” value was “inactive”. `CCC=CCC=O`: the “odorant receptor agonist call” value is “inactive”. As for `O=C(O)C=Cc1ccc(O)cc1`, the “odorant receptor agonist call” value was “inactive”. As for `CCCCCC(=O)OCC`, the “odorant receptor agonist call” value was “inactive”.

With `C=Cc1ccc(O)c(OC)c1`, the “odorant receptor agonist call” value was “inactive”. On to `CC(C)c1ccc(C=O)cc1`, for which the “odorant receptor agonist call” value was “inactive”. `CC(=O)OCC=Cc1ccccc1`: the “odorant receptor agonist call” value is “inactive”.

As for `CCCCCCCC1CCCC(=O)O1` (centres undefined), the “odorant receptor agonist call” value was “inactive”.

As to `CCCCC(=O)O`, the “odorant receptor agonist call” value was “inactive”. `CCCC=CC=O`: the “odorant receptor agonist call” value is “inactive”.

`CC=CC(=O)C(C)CC` (centres undefined): the “odorant receptor agonist call” value was “inactive”. With `CCc1ccc(O)c(OC)c1`, the “odorant receptor agonist call” value was “inactive”. Turning to `CSCCC=O`, the “odorant receptor agonist call” value was “inactive”. Take `Cc1occc1S`: the “odorant receptor agonist call” value was “inactive”. Next, `CCCCCC1CCCC(=O)O1` (centres undefined): “inactive”; `COCCC(C)(C)S`: “inactive”. On to `CCC(=O)C(C)=O`, for which the “odorant receptor agonist call” value was “inactive”. Consider `COC(=O)C(C)C`, for which the “odorant receptor agonist call” value is “inactive”. In the case of `C=CC(O)CCCCC` (centres undefined), the “odorant receptor agonist call” value was “inactive”.

On to `CC(C)=CC1CC(C)CCO1` (centres undefined), for which the “odorant receptor agonist call” value was “inactive”.
